Laboratory results: ChEMBL document CHEMBL4689842, “EUbOPEN Chemogenomics Library wave 1” (2021)

Tested on: Fibroblast
Test: Multiplex assay against human fibroblast
Type: toxicity, cell-based
In short: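 Four dyes were applied at seeding to live cells: Hoechst33342, BioTracker Green Microtubule Cytoskeleton Dye, MitoTracker Red and Annexin V Alexa Fluor 680. Imaging after compound addition used a CQ1 microscope at 37°C and 5% CO2. CellPathfinder machine-learning gating then sorted cells into Hoechst high-intensity objects or normal cells, normal cells into healthy, pyknosed or fragmented nuclei, and pyknosed cells into mitotic or apoptotic, with tubulin, mitochondrial-mass and membrane-permeability phenotypes given as per cents of healthy-nucleus cells.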

[1] = 12 h, 1 µM, compound concentration 1 uM, replicate 1
[2] = 12 h, 1 µM, compound concentration 1 uM, replicate 2
[3] = 12 h, 10 µM, compound concentration 10 uM, replicate 1
[4] = 12 h, 10 µM, compound concentration 10 uM, replicate 2
[5] = 24 h, 1 µM, compound concentration 1 uM, replicate 1
[6] = 24 h, 1 µM, compound concentration 1 uM, replicate 2
[7] = 24 h, 10 µM, compound concentration 10 uM, replicate 1
[8] = 24 h, 10 µM, compound concentration 10 uM, replicate 2
[9] = 48 h, 1 µM, compound concentration 1 uM, replicate 1
[10] = 48 h, 1 µM, compound concentration 1 uM, replicate 2
[11] = 48 h, 10 µM, compound concentration 10 uM, replicate 1
[12] = 48 h, 10 µM, compound concentration 10 uM, replicate 2

SMILES: Cc1nc(-c2ccc(-c3ccc(C(=O)N4CCc5cc6c(cc54)C4(CCN(C)CC4)CO6)cc3)c(C)c2)no1 [SB-224289]
- Population Apoptotic (%) [1]: 66%
- Population Fragmented Nuclei (%) [1]: 35%
- Population Healthy Nuclei (%) [1]: 33%
- Population Hoechst High Intensity Objects (%) [1]: 7%
- Population Membrane Permeable-Phenotype (%) [1]: 18%
- Population Mitochondria Different-Phenotype (%) [1]: 25%
- Population Mitotic Cells (%) [1]: 33%
- Population Normal (%) [1]: 92%
- Population Pyknosed Nuclei (%) [1]: 31%
- Population Tubulin-Different-Phenotype (%) [1]: 75%
- Total Cell Count [1]: 188
- Population Apoptotic (%) [2]: 28%
- Population Fragmented Nuclei (%) [2]: 4%
- Population Healthy Nuclei (%) [2]: 81%
- Population Hoechst High Intensity Objects (%) [2]: 12%
- Population Membrane Permeable-Phenotype (%) [2]: 10%
- Population Mitochondria Different-Phenotype (%) [2]: 42%
- Population Mitotic Cells (%) [2]: 71%
- Population Normal (%) [2]: 87%
- Population Pyknosed Nuclei (%) [2]: 14%
- Population Tubulin-Different-Phenotype (%) [2]: 37%
- Total Cell Count [2]: 65
- Population Apoptotic (%) [3]: 71%
- Population Fragmented Nuclei (%) [3]: 34%
- Population Healthy Nuclei (%) [3]: 40%
- Population Hoechst High Intensity Objects (%) [3]: 15%
- Population Membrane Permeable-Phenotype (%) [3]: 5%
- Population Mitochondria Different-Phenotype (%) [3]: 62%
- Population Mitotic Cells (%) [3]: 28%
- Population Normal (%) [3]: 84%
- Population Pyknosed Nuclei (%) [3]: 24%
- Population Tubulin-Different-Phenotype (%) [3]: 89%
- Total Cell Count [3]: 213
- Population Apoptotic (%) [4]: 63%
- Population Fragmented Nuclei (%) [4]: 7%
- Population Healthy Nuclei (%) [4]: 77%
- Population Hoechst High Intensity Objects (%) [4]: 11%
- Population Membrane Permeable-Phenotype (%) [4]: 54%
- Population Mitochondria Different-Phenotype (%) [4]: 100%
- Population Mitotic Cells (%) [4]: 36%
- Population Normal (%) [4]: 88%
- Population Pyknosed Nuclei (%) [4]: 15%
- Population Tubulin-Different-Phenotype (%) [4]: 100%
- Total Cell Count [4]: 56
- Population Apoptotic (%) [5]: 65%
- Population Fragmented Nuclei (%) [5]: 32%
- Population Healthy Nuclei (%) [5]: 41%
- Population Hoechst High Intensity Objects (%) [5]: 14%
- Population Membrane Permeable-Phenotype (%) [5]: 20%
- Population Mitochondria Different-Phenotype (%) [5]: 27%
- Population Mitotic Cells (%) [5]: 34%
- Population Normal (%) [5]: 85%
- Population Pyknosed Nuclei (%) [5]: 25%
- Population Tubulin-Different-Phenotype (%) [5]: 79%
- Total Cell Count [5]: 202
- Population Apoptotic (%) [6]: 0%
- Population Fragmented Nuclei (%) [6]: 15%
- Population Healthy Nuclei (%) [6]: 77%
- Population Hoechst High Intensity Objects (%) [6]: 9%
- Population Membrane Permeable-Phenotype (%) [6]: 6%
- Population Mitochondria Different-Phenotype (%) [6]: 38%
- Population Mitotic Cells (%) [6]: 100%
- Population Normal (%) [6]: 90%
- Population Pyknosed Nuclei (%) [6]: 7%
- Population Tubulin-Different-Phenotype (%) [6]: 22%
- Total Cell Count [6]: 73
- Population Apoptotic (%) [7]: 78%
- Population Fragmented Nuclei (%) [7]: 35%
- Population Healthy Nuclei (%) [7]: 25%
- Population Hoechst High Intensity Objects (%) [7]: 17%
- Population Membrane Permeable-Phenotype (%) [7]: 2%
- Population Mitochondria Different-Phenotype (%) [7]: 61%
- Population Mitotic Cells (%) [7]: 21%
- Population Normal (%) [7]: 82%
- Population Pyknosed Nuclei (%) [7]: 38%
- Population Tubulin-Different-Phenotype (%) [7]: 66%
- Total Cell Count [7]: 186
- Population Apoptotic (%) [8]: 76%
- Population Fragmented Nuclei (%) [8]: 16%
- Population Healthy Nuclei (%) [8]: 56%
- Population Hoechst High Intensity Objects (%) [8]: 11%
- Population Membrane Permeable-Phenotype (%) [8]: 86%
- Population Mitochondria Different-Phenotype (%) [8]: 100%
- Population Mitotic Cells (%) [8]: 23%
- Population Normal (%) [8]: 88%
- Population Pyknosed Nuclei (%) [8]: 26%
- Population Tubulin-Different-Phenotype (%) [8]: 100%
- Total Cell Count [8]: 63
- Population Apoptotic (%) [9]: 68%
- Population Fragmented Nuclei (%) [9]: 44%
- Population Healthy Nuclei (%) [9]: 46%
- Population Hoechst High Intensity Objects (%) [9]: 21%
- Population Membrane Permeable-Phenotype (%) [9]: 8%
- Population Mitochondria Different-Phenotype (%) [9]: 6%
- Population Mitotic Cells (%) [9]: 31%
- Population Normal (%) [9]: 78%
- Population Pyknosed Nuclei (%) [9]: 8%
- Population Tubulin-Different-Phenotype (%) [9]: 50%
- Total Cell Count [9]: 277
- Population Apoptotic (%) [10]: 0%
- Population Fragmented Nuclei (%) [10]: 48%
- Population Healthy Nuclei (%) [10]: 50%
- Population Hoechst High Intensity Objects (%) [10]: 27%
- Population Membrane Permeable-Phenotype (%) [10]: 12%
- Population Mitochondria Different-Phenotype (%) [10]: 3%
- Population Mitotic Cells (%) [10]: 100%
- Population Normal (%) [10]: 72%
- Population Pyknosed Nuclei (%) [10]: 0%
- Population Tubulin-Different-Phenotype (%) [10]: 56%
- Total Cell Count [10]: 169
- Population Apoptotic (%) [11]: 90%
- Population Fragmented Nuclei (%) [11]: 46%
- Population Healthy Nuclei (%) [11]: 21%
- Population Hoechst High Intensity Objects (%) [11]: 33%
- Population Membrane Permeable-Phenotype (%) [11]: 30%
- Population Mitochondria Different-Phenotype (%) [11]: 50%
- Population Mitotic Cells (%) [11]: 10%
- Population Normal (%) [11]: 66%
- Population Pyknosed Nuclei (%) [11]: 31%
- Population Tubulin-Different-Phenotype (%) [11]: 85%
- Total Cell Count [11]: 142
- Population Apoptotic (%) [12]: 100%
- Population Fragmented Nuclei (%) [12]: 47%
- Population Healthy Nuclei (%) [12]: 15%
- Population Hoechst High Intensity Objects (%) [12]: 29%
- Population Membrane Permeable-Phenotype (%) [12]: 14%
- Population Mitochondria Different-Phenotype (%) [12]: 85%
- Population Mitotic Cells (%) [12]: 0%
- Population Normal (%) [12]: 70%
- Population Pyknosed Nuclei (%) [12]: 36%
- Population Tubulin-Different-Phenotype (%) [12]: 71%
- Total Cell Count [12]: 127
